Key:
Settings in all cases: stereoisomer not certain
UniProt L7N210 = molecular target: T1, UniProt L7N210
T1 sequence (whole entry): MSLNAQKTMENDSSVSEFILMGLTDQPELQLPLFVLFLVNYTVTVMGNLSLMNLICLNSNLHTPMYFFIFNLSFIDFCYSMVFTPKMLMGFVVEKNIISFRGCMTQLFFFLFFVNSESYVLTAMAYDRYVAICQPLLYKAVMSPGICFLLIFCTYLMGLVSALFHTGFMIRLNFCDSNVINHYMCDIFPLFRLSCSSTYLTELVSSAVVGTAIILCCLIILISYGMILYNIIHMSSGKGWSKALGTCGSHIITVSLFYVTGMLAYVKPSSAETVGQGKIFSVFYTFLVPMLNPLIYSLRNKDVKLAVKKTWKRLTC
How it was run: (§1)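 Assay methods differ from source to source, frequently being transient luciferase assays in mammalian cell lines. For each receptor–molecule pair, the label responsive (active) applies when the original authors judged the measured signal statistically different from baseline, and non-responsive (inactive) applies otherwise.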

UniProt Q3KPB0 = molecular target: T2, UniProt Q3KPB0
T2 sequence (whole entry): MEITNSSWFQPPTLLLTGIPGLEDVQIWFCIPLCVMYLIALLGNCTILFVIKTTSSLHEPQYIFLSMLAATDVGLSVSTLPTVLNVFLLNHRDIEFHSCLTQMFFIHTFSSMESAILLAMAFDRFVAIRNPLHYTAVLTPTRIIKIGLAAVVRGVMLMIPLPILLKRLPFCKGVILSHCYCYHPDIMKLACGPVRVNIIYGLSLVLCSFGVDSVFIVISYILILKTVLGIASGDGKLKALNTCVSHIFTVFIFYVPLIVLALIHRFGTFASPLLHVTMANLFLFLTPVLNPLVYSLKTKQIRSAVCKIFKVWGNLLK
How it was run: as §1

UniProt Q3U0P3 = molecular target: T3, UniProt Q3U0P3
T3 sequence (whole entry): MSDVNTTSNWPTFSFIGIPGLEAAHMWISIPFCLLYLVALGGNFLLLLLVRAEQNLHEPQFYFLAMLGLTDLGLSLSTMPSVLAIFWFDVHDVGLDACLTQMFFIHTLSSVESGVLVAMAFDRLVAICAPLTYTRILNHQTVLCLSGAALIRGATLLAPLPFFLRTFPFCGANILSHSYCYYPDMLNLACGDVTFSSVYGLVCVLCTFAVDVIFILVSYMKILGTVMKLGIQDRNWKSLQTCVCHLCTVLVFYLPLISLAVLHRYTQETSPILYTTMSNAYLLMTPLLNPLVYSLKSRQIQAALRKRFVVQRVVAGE
How it was run: as §1

UniProt Q7TQU8 = molecular target: T4, UniProt Q7TQU8
T4 sequence (whole entry): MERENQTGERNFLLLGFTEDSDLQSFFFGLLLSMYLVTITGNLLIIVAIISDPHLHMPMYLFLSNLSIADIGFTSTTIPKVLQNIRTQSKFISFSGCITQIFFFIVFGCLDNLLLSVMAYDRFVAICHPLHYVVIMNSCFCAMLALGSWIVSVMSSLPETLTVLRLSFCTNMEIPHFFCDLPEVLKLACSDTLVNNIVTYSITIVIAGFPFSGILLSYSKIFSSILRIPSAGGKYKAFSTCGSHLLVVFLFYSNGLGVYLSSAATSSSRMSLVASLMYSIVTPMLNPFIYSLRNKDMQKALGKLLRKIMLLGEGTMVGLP
How it was run: as §1

UniProt Q7TR79 = molecular target: T5, UniProt Q7TR79
T5 sequence (whole entry): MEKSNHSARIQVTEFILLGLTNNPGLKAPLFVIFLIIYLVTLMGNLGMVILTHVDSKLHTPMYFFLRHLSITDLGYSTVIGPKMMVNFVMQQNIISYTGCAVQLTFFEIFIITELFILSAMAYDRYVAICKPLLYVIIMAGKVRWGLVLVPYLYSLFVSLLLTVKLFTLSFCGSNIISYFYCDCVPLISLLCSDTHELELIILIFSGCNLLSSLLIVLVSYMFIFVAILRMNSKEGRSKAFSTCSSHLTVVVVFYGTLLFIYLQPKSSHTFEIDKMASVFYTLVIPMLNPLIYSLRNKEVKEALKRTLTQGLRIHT
How it was run: as §1

UniProt Q7TRX0 = molecular target: T6, UniProt Q7TRX0
T6 sequence (whole entry): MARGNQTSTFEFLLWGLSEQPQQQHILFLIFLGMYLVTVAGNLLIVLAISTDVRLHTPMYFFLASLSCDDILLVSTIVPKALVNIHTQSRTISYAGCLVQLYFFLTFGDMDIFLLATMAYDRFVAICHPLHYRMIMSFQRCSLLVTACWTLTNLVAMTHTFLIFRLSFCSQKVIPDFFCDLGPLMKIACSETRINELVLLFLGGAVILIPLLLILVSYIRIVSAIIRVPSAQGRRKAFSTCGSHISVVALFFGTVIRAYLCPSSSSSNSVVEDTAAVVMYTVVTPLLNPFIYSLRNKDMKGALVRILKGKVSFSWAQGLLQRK
How it was run: as §1

UniProt Q8VF43 = molecular target: T7, UniProt Q8VF43
T7 sequence (whole entry): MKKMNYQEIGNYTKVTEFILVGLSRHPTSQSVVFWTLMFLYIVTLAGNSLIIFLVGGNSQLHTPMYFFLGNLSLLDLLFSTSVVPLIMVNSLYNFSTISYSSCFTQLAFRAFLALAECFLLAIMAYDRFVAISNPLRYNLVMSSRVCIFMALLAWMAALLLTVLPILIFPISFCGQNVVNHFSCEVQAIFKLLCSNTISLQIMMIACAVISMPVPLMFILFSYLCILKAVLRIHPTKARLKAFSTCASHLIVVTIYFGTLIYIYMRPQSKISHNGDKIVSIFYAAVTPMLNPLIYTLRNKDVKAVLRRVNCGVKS
How it was run: as §1

UniProt Q7TQV4 = molecular target: T8, UniProt Q7TQV4
T8 sequence (whole entry): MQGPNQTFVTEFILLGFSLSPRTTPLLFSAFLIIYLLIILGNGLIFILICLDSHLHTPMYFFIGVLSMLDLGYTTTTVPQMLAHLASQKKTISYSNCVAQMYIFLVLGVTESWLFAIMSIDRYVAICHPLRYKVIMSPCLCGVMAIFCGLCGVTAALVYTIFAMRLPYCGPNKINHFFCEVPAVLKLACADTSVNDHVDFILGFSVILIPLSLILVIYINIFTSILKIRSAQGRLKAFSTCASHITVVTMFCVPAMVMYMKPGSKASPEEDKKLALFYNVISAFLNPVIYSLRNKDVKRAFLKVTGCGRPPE
How it was run: as §1

UniProt Q7TR71 = molecular target: T9, UniProt Q7TR71
T9 sequence (whole entry): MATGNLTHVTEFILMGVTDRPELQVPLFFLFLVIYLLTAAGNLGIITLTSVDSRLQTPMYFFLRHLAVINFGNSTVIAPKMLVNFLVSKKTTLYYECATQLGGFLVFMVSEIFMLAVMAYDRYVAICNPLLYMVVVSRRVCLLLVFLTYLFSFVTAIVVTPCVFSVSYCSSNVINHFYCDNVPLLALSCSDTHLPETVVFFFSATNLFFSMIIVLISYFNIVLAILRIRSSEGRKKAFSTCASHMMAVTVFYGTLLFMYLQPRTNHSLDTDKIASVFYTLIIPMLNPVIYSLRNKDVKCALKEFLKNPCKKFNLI
How it was run: as §1

UniProt Q7TRA3 = molecular target: T10, UniProt Q7TRA3
T10 sequence (whole entry): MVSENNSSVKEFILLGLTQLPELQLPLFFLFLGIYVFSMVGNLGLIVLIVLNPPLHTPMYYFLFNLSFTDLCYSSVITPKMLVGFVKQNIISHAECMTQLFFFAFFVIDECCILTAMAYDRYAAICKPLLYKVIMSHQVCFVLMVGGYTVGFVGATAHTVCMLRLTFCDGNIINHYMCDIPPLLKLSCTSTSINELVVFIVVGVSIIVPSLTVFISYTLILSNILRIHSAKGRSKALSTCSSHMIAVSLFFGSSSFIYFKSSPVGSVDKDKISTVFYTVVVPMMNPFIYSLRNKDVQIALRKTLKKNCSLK
How it was run: as §1

UniProt Q7TRE4 = molecular target: T11, UniProt Q7TRE4
T11 sequence (whole entry): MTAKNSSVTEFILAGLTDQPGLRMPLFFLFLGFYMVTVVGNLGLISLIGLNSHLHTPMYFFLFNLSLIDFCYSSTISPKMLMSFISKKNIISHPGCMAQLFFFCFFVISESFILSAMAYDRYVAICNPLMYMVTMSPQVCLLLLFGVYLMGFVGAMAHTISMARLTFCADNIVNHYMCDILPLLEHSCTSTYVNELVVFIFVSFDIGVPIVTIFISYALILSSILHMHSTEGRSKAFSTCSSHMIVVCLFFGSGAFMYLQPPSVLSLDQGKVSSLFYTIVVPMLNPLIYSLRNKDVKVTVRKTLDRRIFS
How it was run: as §1

UniProt Q7TRW1 = molecular target: T12, UniProt Q7TRW1
T12 sequence (whole entry): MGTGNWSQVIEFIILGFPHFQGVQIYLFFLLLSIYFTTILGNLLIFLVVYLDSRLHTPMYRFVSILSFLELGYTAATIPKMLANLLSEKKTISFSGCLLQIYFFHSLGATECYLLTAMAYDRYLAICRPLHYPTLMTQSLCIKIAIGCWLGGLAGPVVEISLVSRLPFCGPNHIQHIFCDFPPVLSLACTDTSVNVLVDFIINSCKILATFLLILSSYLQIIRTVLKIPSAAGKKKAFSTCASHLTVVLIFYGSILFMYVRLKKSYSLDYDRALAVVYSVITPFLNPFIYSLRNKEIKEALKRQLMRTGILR
How it was run: as §1

UniProt Q8VEU7 = molecular target: T13, UniProt Q8VEU7
T13 sequence (whole entry): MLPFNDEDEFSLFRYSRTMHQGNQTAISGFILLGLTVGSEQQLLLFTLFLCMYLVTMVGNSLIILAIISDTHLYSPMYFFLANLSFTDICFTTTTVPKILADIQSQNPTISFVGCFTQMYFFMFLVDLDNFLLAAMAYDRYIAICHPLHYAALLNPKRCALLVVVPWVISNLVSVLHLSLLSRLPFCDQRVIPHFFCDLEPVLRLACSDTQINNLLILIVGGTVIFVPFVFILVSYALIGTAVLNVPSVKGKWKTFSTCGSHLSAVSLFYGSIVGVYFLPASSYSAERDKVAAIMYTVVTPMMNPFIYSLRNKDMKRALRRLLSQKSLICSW
How it was run: as §1

UniProt Q8VF05 = molecular target: T14, UniProt Q8VF05
T14 sequence (whole entry): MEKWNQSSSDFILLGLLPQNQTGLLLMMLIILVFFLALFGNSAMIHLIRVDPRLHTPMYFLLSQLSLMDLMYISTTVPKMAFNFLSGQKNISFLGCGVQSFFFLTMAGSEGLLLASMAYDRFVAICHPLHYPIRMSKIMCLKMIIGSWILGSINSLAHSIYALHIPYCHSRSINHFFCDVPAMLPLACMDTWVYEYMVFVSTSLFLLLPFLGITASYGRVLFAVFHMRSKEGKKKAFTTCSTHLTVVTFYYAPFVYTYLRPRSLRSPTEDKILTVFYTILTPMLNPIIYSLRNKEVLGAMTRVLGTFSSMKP
How it was run: as §1

UniProt Q8VF24 = molecular target: T15, UniProt Q8VF24
T15 sequence (whole entry): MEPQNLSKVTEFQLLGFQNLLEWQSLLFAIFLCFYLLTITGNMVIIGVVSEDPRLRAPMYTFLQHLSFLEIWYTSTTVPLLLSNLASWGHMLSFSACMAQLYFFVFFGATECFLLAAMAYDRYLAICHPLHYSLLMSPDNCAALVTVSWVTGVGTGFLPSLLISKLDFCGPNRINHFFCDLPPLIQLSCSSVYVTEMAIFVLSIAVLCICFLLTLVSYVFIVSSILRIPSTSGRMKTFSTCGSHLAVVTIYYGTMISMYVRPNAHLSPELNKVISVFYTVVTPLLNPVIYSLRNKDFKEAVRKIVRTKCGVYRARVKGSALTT
How it was run: as §1

UniProt Q8VF44 = molecular target: T16, UniProt Q8VF44
T16 sequence (whole entry): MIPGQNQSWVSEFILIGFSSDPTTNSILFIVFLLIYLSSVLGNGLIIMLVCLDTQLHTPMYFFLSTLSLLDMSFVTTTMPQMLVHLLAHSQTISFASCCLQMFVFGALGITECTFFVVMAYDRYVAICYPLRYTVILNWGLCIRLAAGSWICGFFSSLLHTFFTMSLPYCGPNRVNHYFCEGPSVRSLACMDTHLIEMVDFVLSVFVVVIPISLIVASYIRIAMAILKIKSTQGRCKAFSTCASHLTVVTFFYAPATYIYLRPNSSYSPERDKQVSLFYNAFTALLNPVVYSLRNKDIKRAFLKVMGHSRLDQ
How it was run: as §1

SMILES	odorant receptor agonist call (UniProt L7N210)	odorant receptor agonist call (UniProt Q3KPB0)	odorant receptor agonist call (UniProt Q3U0P3)	odorant receptor agonist call (UniProt Q7TQU8)	odorant receptor agonist call (UniProt Q7TR79)	odorant receptor agonist call (UniProt Q7TRX0)	odorant receptor agonist call (UniProt Q8VF43)	odorant receptor agonist call (UniProt Q7TQV4)	odorant receptor agonist call (UniProt Q7TR71)	odorant receptor agonist call (UniProt Q7TRA3)	odorant receptor agonist call (UniProt Q7TRE4)	odorant receptor agonist call (UniProt Q7TRW1)	odorant receptor agonist call (UniProt Q8VEU7)	odorant receptor agonist call (UniProt Q8VF05)	odorant receptor agonist call (UniProt Q8VF24)	odorant receptor agonist call (UniProt Q8VF44)
COc1ccc(C=O)cc1	active	inactive	inactive	inactive	inactive	inactive	inactive									
CCC1CCC(=O)O1 (stereo not drawn)	inactive							active	active	inactive	inactive	inactive	inactive	active	inactive	inactive
O=Cc1ccc2c(c1)OCO2	active	inactive	inactive	inactive	inactive	inactive	inactive									
C=CCOC(=O)Cc1ccccc1	inactive	inactive	inactive	inactive	inactive	inactive	inactive	inactive	inactive	inactive	inactive	inactive	inactive	active	inactive	inactive
Oc1ccccc1Br	inactive	inactive	inactive	inactive	inactive	inactive	inactive									
CCCCCCC(Br)C(=O)O (stereo not drawn)	inactive	inactive	inactive	inactive	inactive	inactive	inactive									
Cc1ccc(OC(=O)Cc2ccccc2)cc1	inactive	inactive	inactive	inactive	inactive	inactive	inactive									
OCc1ccc2c(c1)OCO2	inactive	inactive	inactive	inactive	inactive	inactive	inactive									

— the M2OR odorant receptor database
